Rows were chosen to be rich in hits. Some 11% of all compounds tested hit in one or more screens of this group.
Lmaj promast: inhibitors of Leishmania major promastigote growth. Leishmania major promastigotes, resazurin fluorescence viability. AID 1063. 9% of 200,000 active. inhibition, % at 10 µM;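 note: promastigotes grown with compound for 44 hours at 28 °C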
Diaph inh CS: inhibits diaphorase or chemically oxidizes, flagging diaphorase assay artifacts. diaphorase resazurin-to-resorufin fluorescence, NADH, 16 min; bacterial (C. kluyveri) enzyme, not human. inhibition, % at 20 µM. AID 1217. 0.69% of 190,000 active;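 active = primary screen inhibition at 20 µM above a set limit, cut at about 50% in these data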;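 note: plate controls were DMSO with full reaction for no effect and wells lacking NADH for full effect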
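material = Clostridium kluyveri diaphorase enzyme | amount = 0.14 U/mL diaphorase, enzyme working solution | schedule = incubation 16 min, room temperature | detection = fluorescence of resorufin formed from resazurin, Ex 544/Em 590 nm | benchmarks = positive control minus NADH, DMSO neutral control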
G6PDH counter: L. mesenteroides G6PDH inhibition counter-screen; Purified L. mesenteroides G6PDH, diaphorase/resazurin coupled fluorescence, 45 min; inhibition, % at 5 µM; 0.12% of 200,000 active
WT yeast gro inh: growth inhibition of WT yeast, mitochondrial fusion screen; 2.1% of 190,000 active; mitochondrial fusion phenotypic screen, WT strain; inhibition, % at 10 µM; in the data active = inhibition above about 58%; tested in S. cerevisiae
Diaphorase act: diaphorase activation or chemical reduction counter-screen | Diaphorase/resazurin coupled assay, resorufin fluorescence, 16 min; stronger effect = higher value; 1 = vehicle wells, 0 = NADH-free wells | AID 1229 | activation factor at 20 µM | 0.005% of 190,000 active;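 active = diaphorase activity raised at least twofold by the compound at 20 µM; inactive = activation factor below 2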
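Test system: Clostridium kluyveri diaphorase, purified enzyme. Buffer or medium: 50 mM HEPES pH 7.4 buffer plus MgCl2 and Tween 20. Also added: 0.114 mM NADH and 0.1 mM resazurin, final amounts. Dosing: compound 20 µM once, DMSO 1%. Schedule: 16 min enzyme reaction, ambient temperature. Detection: fluorescence of resorufin, 544 nm excitation, 590 nm emission.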
* = called active by the depositor; · = no result given. Cut-off read from the data, not from the text of the source, unless noted: active = inhibition above about 50%; inactive = the rest.

SMILES | Lmaj promast | Diaph inh CS | G6PDH counter | WT yeast gro inh | Diaphorase act
O=C(/C=C/c1ccc(OC2CSC2)cc1)c1ccc(Cl)cc1 | 54* | 16 | -5 | 2 | 0.8
Cc1onc(-c2ccccc2Cl)c1C(=O)N(C)C1CCCCC1 | 78* | -12 | 3 | 10 | 1.1
CCn1c(=O)cc(OCC(=O)NCCCN2CC(C)CC(C)C2)c2ccccc21 (stereo not drawn) | -4 | 3 | -10 | -49 | 1
CCN(CC)S(=O)(=O)c1cc(C(=O)Nc2cc(Cl)ccc2N2CCN(C)CC2)ccc1Cl | 100* | 16 | -2 | 65* | 0.8
CCCC(O)(c1ccc(Cl)cc1)C(CN1CCOCC1)c1ccccc1 (stereo not drawn) | 73* | 23 | 4 | 34 | 0.8
O=C1c2oc3ccc(Cl)cc3c(=O)c2C(c2ccccn2)N1CCCN1CCOCC1 (stereo not drawn) | · | 21 | 6 | · | 0.8
COc1ccc(-c2nc(-c3cccs3)c(-c3cccs3)[nH]2)cc1OC | 100* | 28 | 1 | 49 | 0.7
Cc1nc(SCc2ccccc2)c([N+](=O)[O-])[nH]1 | 54* | 19 | 8 | 13 | 0.8
O=C(c1cccc(F)c1)N1CCC(N2CCCCCC2)CC1 | 87* | 5 | 2 | 21 | 1
O=C(Nc1ccccc1)c1cc(S(=O)(=O)N2CCSCC2)ccc1Cl | 53* | 15 | 4 | -7 | 0.9
NC(=O)CC(NC(=S)NCc1ccccc1)C(=O)O (stereo not drawn) | -5 | 7 | 5 | -3 | 0.9
O=C(c1cc([N+](=O)[O-])cc([N+](=O)[O-])c1)N1CCCc2ccccc21 | 79* | 32 | 8 | 20 | 0.7
CCOC(=O)c1c(NC(=O)COc2cccc3c2CCN(C)C3=O)sc2c1CCC2 | 80* | 14 | -3 | -39 | 0.9
O=C(c1cc(N2C(=O)C3C4CCC(C4)C3C2=O)ccc1Cl)N1CCCCCC1 (stereo not drawn) | -4 | 7 | 0 | -8 | 0.9
COc1ccc(CN2CCN(c3ccccn3)CC2)c(OC)c1 | -6 | 6 | 12 | -7 | 0.9
Cc1cc(NC(=O)c2cccs2)n(-c2nc3ccccc3[nH]2)n1 | 4 | -13 | 26 | -3 | 1.1
C/C(Cc1ccccc1)=N\NC(=O)CCCCCC(=O)N/N=C(\C)Cc1ccccc1 | 1 | -4 | 8 | -45 | 1
Fc1ccccc1OCCCN1CCOCC1 | 51* | 8 | 0 | 8 | 0.9
Cc1cc2c(c(=O)o1)C(C(C)C)C(C#N)=C(N)O2 (stereo not drawn) | -6 | 15 | -4 | 1 | 0.8
CCOCCCNCC(=O)N1CCN(S(=O)(=O)c2ccc(C)cc2)CC1 | 88* | 19 | 17 | 17 | 0.8
Cc1nn(C(=O)c2cccnc2)c(C)c1Sc1ccccc1 | -6 | 12 | 7 | 3 | 0.9
O=C(CN1CCCC1)Nc1ccc(Oc2ccc(NC(=O)CN3CCCC3)cc2)cc1 | 79* | -10 | 0 | -2 | 1.1
COc1ccc(CCN(Cc2cc3cc(C)cc(C)c3nc2Cl)C(=O)C2CC2)cc1 | -4 | 20 | 8 | 68* | 0.8
O=C(NCCNCc1ccccn1)c1ccco1 | -8 | -1 | 9 | 6 | 1
O=C(c1ccc(-n2cccc2)cc1)N1CCN(Cc2ccccc2)CC1 | 75* | -1 | 3 | -21 | 1
SMILES | Lmaj promast | Diaph inh CS | G6PDH counter | WT yeast gro inh | Diaphorase act
COc1ccc(C=C2C(=O)c3ccccc3C2=O)cc1O | 14 | 37 | 16 | 10 | 0.6
C=C(C(=O)c1ccccc1)C(CC(=O)c1ccccc1)c1ccccc1 (stereo not drawn) | 82* | 14 | -14 | 10 | 0.9
O=C(CCl)NCc1cc(-c2ccc(Cl)cc2)no1 | 71* | 3 | 6 | -19 | 1
CCN(C(=O)c1cccc(F)c1)c1ccccc1C | -1 | 13 | 6 | -4 | 0.9
CCC(CC)C(=O)N=C1SC2CS(=O)(=O)CC2N1CCc1ccc(OC)cc1 (stereo not drawn) | 1 | -7 | 9 | 8 | 1.1
CCCCc1noc(-c2c(-c3ccccc3Cl)noc2C)n1 | 12 | 14 | -1 | 53 | 0.9
COc1ccc(C2CC(c3ccccc3)=NN2C(=O)COC(=O)C2(C)CC2(Cl)Cl)cc1 (stereo not drawn) | 60* | 22 | 2 | 72* | 0.8
Cc1ccccc1Nc1c(-c2ccccn2)nc2ccccn12 | 100* | -17 | 15 | 64* | 1.2
CCCCNC(=O)CSc1nc2cc3c(cc2c(=O)n1CCC(=O)NCCc1ccc(OC)c(OC)c1)OCO3 | 52* | -8 | 4 | -3 | 1.1
CC(NC(=O)c1ccc(F)cc1)c1ccc2c(c1)CCCC2 (stereo not drawn) | 3 | 11 | -1 | 6 | 0.9
CC(C)CC(=O)N1CCC(N2CCN(c3ccccc3)CC2)CC1 | 90* | 0 | 3 | 20 | 1
CCCn1c(N)c(C(=O)CSc2nc(C)cs2)c(=O)n(C)c1=O | 2 | 5 | 8 | -1 | 0.9
COc1ccc(OC)c(NC(=O)COC(=O)CN(C)S(=O)(=O)c2ccc(C)cc2)c1 | -11 | 12 | 4 | -23 | 0.9
Cc1c(CNCC(C)c2ccccc2)c(C(=O)O)c(C)n1Cc1ccccc1 (stereo not drawn) | 0 | 0 | 6 | 8 | 1
Cc1cc(N2CCN(C)CC2)nc2ccc(NC(=S)NCCCN3CCN(C)CC3)cc12 | 3 | -23 | 4 | 7 | 1.2
CCOC(=O)C1CCN(S(=O)(=O)Cc2ccccc2)CC1 | -4 | -15 | 51* | -1 | 1.1
N#CC1=C(S)N(c2ccccc2)C(c2cccs2)NC1=O (stereo not drawn) | -1 | -10 | 25 | 12 | 1.1
Cc1nn2c(-c3cccc(NC(=O)c4ccco4)c3)nnc2c2ccccc12 | 101* | 50 | -46 | 34 | 0.5
N#Cc1cnn(-c2nc3sc4c(c3c(=O)[nH]2)CCCC4)c1N | 94* | 7 | -52 | -9 | 0.9
O=C(c1cc([N+](=O)[O-])cc([N+](=O)[O-])c1)N(Cc1nnc(-c2ccccc2Cl)o1)C1CC1 | 82* | 3 | 0 | 33 | 1
Nc1nc(SCc2ccc(Cl)cc2Cl)nc2nc3c(cc12)CCCC3 | 10 | -14 | -5 | 23 | 1.1
CCn1c(C)nc2cc(C(=O)NNC(=O)CCC3CCCCC3)ccc21 | -3 | 4 | 8 | -9 | 1
O=C(/C=C/c1c(Cl)cccc1Cl)Nc1ccncc1 | 98* | 31 | 6 | 17 | 0.7
COCCN(C(=O)CCCC(=O)Nc1ccccn1)C(C(=O)NC1CCCCC1)c1ccc(C)cc1 (stereo not drawn) | 5 | 14 | 14 | 13 | 0.9
CCOC(=O)c1c(C)oc2c1c(C(c1cccnc1)N1CCOCC1)c(O)c1ccccc12 (stereo not drawn) | 97* | 40 | 46 | 62* | 0.6
CC(C)C(=O)NC(c1ccco1)c1ccc2cccnc2c1O (stereo not drawn) | 100* | 55* | 21 | -10 | 0.5
CCCCCCSc1nc2c(c(=O)[nH]c(=O)n2C)n1C | -1 | 18 | -4 | 7 | 0.8

Screening results from PubChem BioAssay.
